Experimental data taken from ChEMBL document CHEMBL2440064, “Synthesis and biological evaluation of 2-amino-5-aryl-3-benzylthiopyridine scaffold based potent c-Met inhibitors” (Bioorg Med Chem, 2013).
Calls of active or inactive are those of the source. The calls are words filed in the database; no cut-off is given here.

How the values were obtained:
[1] = Volume of distribution in rat at 2 mg/kg, iv and 10 mg/kg, po; assay type: ADME, organism-based; conditions: in vivo
Summary of the method: (§1)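 Rats given a single iv dose (2 mg/kg) or a single po dose (10 mg/kg).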

[2] = Oral bioavailability in rat at 10 mg/kg; assay type: ADME, organism-based; conditions: in vivo; summary of the method: as §1
[3] = Half life in rat at 2 mg/kg, iv and 10 mg/kg, po; assay type: ADME, organism-based; conditions: in vivo
Summary of the method: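 Rat pharmacokinetics after a single intravenous dose (2 mg/kg) and a single oral dose (10 mg/kg).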

NIH3T3 [4] = assay: Antitumor activity against mouse NIH/3T3 cells expressing TPR/Met allografted in mouse assessed as tumor growth inhibition at 100 mg/kg, po qd administered for 2 weeks measured twice per week relative to vehicle-treated control; assay type: functional; conditions: NIH3T3, 336 h, read-out: TGI
Summary of the method: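 Tumor fragments (1 mm³) implanted s.c. in right flank of nude mice by trocar. Randomized at 100–150 mm³ tumor volume. Dosed orally 7 days/week for 2 weeks; vehicle controls. Calipers twice weekly; TV = length×width²/2. Inhibition = 100%×{1−[(T day14−T day0)/(C day14−C day0)]}. n = 6/group, Student's t-test.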

[5] = target: T1, Hepatocyte growth factor receptor (Homo sapiens, UniProt P08581); assay: Inhibition of c-Met phosphorylation in gefitinib-resistant human HCC827 cells at 0.5 uM after 2 hrs by Western blotting analysis; assay type: cell-based
T1 sequence (P08581 whole entry): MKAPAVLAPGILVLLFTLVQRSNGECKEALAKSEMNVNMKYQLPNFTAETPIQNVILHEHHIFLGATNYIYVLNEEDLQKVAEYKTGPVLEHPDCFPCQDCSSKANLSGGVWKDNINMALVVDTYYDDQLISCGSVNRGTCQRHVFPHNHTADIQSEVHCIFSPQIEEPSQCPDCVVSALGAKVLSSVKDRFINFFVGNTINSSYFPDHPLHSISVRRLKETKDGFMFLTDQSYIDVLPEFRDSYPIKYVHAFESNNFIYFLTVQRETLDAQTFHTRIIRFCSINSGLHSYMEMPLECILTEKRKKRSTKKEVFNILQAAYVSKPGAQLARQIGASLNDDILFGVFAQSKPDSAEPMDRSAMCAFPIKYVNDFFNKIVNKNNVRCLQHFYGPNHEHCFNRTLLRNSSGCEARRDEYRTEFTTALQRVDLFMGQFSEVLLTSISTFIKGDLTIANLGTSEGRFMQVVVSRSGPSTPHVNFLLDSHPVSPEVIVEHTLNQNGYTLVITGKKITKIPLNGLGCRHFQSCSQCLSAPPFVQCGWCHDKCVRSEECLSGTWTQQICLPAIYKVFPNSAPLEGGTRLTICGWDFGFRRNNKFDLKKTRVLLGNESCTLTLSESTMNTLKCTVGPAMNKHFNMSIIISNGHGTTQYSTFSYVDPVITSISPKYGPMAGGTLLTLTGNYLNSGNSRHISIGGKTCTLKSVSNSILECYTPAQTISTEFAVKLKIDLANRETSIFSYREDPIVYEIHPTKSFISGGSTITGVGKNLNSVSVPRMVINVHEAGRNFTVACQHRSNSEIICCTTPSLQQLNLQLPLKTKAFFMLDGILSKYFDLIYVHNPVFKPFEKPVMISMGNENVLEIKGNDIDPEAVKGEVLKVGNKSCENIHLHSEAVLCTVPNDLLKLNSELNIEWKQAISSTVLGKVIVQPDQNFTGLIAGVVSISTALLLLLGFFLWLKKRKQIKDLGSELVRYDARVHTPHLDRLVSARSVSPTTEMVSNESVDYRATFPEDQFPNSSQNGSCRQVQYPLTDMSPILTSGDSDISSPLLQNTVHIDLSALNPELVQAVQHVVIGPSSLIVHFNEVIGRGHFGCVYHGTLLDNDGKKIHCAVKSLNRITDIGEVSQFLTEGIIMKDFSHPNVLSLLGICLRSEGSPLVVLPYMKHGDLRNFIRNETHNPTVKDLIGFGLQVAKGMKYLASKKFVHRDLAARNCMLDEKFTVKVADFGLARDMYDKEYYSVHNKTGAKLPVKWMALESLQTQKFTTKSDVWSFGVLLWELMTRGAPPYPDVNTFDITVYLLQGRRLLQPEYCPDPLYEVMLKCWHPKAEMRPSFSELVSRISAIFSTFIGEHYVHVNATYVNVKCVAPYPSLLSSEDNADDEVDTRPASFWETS
Summary of the method: (§2)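 Cells grown to exponential phase, treated with compound 2 h at 37°C, lysed in 1× SDS sample buffer, resolved on 10% SDS-PAGE and transferred to nitrocellulose for immunoblotting.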

[6] = target: Hepatocyte growth factor receptor (Canis lupus familiaris) (UniProt Q75ZY9); assay: Inhibition of c-Met in MDCK cells assessed as HGF-induced cell motility at 0.3 to 3 uM after 1 to 10 hrs by wound-healing assay; assay type: cell-based
Summary of the method: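 MDCK monolayers in 12-well plates, pre-incubated 30 min serum-free. Scratch wound made with micropipette and washed, then compound added with or without 50 ng/mL recombinant human HGF at 37°C. Phase-contrast images at 0 and 10 h.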

[7] = target: Hepatocyte growth factor receptor (Canis lupus familiaris) (UniProt Q75ZY9); assay: Inhibition of c-Met in MDCK cells assessed as HGF-induced cell scattering at 3 uM after 24 hrs by microscopic analysis; assay type: cell-based
Summary of the method: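 MDCK cells plated at 1,500/well in 96-well plates and allowed to form clusters over 24 h. Then 24 h with compound plus 50 ng/mL recombinant human HGF in FBS-free medium. Fixed in 4% paraformaldehyde 15 min at room temperature, stained with 0.2% crystal violet and imaged by microscopy.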

MKN-45 [8] = assay: Induction of cell cycle arrest in human MKN45 cells assessed as accumulation at G1 phase at 1 uM after 24 hrs by propidium iodide staining-based FACS analysis (reference value: 39.1%); assay type: functional
BaF3 = assay: Antiproliferative activity against mouse BAF3 cells expressing TPR/Met fusion protein after 72 hrs; assay type: functional, cell-based; conditions: BaF3, 72 h
Summary of the method: (§3)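 Cells seeded in 96-well plates, exposed next day to a range of compound concentrations and cultured 72 h; proliferation read by sulforhodamine B or CCK-8. IC50 as mean ± SD (μM) from three separate experiments.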

HCT-116 = assay: Antiproliferative activity against human HCT116 cells after 72 hrs; conditions: HCT-116, 72 h
NIH3T3 [9] = assay: Antiproliferative activity against mouse NIH/3T3 cells expressing TPR/Met fusion protein after 72 hrs; assay type: functional, cell-based; conditions: NIH3T3, 72 h; summary of the method: as §3
SK-OV-3 = assay: Antiproliferative activity against human SKOV3 cells after 72 hrs; conditions: SK-OV-3, 72 h
NCI-H661 = assay: Antiproliferative activity against human NCI-H661 cells after 72 hrs; conditions: NCI-H661, 72 h
[10] = target: T2, TPR/MET fusion protein (Mus musculus) (UniProt P16056+F6ZDS4); assay: Inhibition of TPR/Met in mouse BAF3 cells assessed as inhibition of p44/42 phosphorylation at 0.08 to 10 uM after 2 hrs by Western blotting analysis; assay type: cell-based; summary of the method: as §2
T2 sequence (F6ZDS4 whole entry partner, the tested form may be a part): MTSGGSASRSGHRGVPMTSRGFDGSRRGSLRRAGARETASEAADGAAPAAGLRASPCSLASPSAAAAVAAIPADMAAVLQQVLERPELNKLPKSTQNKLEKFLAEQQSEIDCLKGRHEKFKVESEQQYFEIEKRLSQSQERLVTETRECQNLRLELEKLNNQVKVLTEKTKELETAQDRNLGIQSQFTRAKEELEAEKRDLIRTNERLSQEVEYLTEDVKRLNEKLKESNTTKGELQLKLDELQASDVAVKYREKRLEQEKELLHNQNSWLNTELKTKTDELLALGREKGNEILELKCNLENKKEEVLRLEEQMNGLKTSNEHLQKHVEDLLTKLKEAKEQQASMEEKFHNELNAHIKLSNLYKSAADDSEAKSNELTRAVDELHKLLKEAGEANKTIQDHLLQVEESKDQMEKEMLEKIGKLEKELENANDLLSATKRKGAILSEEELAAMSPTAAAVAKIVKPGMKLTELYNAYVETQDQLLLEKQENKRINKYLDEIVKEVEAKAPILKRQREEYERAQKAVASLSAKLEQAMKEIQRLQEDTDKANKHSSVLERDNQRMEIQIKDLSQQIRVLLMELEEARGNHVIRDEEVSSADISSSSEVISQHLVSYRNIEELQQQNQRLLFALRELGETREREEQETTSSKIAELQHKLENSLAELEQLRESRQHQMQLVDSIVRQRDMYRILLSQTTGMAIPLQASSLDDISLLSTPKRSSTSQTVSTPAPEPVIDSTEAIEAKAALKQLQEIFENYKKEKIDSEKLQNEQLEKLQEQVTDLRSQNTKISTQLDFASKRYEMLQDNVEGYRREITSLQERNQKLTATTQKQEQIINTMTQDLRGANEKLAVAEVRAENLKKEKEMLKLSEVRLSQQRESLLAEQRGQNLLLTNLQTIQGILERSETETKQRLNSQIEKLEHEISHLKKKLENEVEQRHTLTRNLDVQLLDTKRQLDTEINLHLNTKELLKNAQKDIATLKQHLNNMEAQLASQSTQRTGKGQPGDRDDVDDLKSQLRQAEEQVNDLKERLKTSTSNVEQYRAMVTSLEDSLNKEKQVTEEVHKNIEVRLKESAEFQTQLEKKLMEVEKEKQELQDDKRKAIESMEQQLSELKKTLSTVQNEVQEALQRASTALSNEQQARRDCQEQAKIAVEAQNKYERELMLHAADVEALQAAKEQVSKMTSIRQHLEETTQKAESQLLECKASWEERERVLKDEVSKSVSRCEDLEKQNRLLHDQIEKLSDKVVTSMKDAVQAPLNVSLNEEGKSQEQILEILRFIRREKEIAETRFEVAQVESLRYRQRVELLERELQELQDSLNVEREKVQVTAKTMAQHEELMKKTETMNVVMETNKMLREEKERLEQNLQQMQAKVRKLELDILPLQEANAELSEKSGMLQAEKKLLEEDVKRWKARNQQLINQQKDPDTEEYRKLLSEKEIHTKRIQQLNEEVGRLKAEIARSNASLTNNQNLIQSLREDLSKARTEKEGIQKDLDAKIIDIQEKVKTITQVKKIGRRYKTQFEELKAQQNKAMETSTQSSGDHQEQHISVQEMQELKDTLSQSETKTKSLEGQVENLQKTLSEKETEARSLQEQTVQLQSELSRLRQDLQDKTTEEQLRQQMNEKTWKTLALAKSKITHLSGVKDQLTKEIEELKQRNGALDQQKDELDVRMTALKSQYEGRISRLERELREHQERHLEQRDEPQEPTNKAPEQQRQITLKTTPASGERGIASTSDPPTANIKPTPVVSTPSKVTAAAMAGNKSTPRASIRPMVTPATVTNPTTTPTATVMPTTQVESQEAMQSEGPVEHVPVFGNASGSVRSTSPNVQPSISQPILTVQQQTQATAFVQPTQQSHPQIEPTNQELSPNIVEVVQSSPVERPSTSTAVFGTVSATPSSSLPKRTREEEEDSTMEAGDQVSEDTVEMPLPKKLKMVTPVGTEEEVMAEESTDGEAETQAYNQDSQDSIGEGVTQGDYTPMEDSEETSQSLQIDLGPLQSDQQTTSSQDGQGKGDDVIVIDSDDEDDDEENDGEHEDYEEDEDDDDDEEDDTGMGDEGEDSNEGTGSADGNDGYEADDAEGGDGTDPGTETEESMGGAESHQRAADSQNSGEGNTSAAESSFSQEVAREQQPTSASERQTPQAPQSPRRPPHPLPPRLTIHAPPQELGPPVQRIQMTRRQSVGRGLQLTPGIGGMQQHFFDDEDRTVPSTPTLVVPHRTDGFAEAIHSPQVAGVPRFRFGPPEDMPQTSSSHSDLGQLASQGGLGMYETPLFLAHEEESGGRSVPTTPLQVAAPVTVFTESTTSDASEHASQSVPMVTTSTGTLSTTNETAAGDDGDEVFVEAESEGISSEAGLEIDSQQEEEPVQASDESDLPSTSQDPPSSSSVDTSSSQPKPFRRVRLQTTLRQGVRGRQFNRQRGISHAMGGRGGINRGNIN
T2 sequence (P16056 25-1379 limits assumed): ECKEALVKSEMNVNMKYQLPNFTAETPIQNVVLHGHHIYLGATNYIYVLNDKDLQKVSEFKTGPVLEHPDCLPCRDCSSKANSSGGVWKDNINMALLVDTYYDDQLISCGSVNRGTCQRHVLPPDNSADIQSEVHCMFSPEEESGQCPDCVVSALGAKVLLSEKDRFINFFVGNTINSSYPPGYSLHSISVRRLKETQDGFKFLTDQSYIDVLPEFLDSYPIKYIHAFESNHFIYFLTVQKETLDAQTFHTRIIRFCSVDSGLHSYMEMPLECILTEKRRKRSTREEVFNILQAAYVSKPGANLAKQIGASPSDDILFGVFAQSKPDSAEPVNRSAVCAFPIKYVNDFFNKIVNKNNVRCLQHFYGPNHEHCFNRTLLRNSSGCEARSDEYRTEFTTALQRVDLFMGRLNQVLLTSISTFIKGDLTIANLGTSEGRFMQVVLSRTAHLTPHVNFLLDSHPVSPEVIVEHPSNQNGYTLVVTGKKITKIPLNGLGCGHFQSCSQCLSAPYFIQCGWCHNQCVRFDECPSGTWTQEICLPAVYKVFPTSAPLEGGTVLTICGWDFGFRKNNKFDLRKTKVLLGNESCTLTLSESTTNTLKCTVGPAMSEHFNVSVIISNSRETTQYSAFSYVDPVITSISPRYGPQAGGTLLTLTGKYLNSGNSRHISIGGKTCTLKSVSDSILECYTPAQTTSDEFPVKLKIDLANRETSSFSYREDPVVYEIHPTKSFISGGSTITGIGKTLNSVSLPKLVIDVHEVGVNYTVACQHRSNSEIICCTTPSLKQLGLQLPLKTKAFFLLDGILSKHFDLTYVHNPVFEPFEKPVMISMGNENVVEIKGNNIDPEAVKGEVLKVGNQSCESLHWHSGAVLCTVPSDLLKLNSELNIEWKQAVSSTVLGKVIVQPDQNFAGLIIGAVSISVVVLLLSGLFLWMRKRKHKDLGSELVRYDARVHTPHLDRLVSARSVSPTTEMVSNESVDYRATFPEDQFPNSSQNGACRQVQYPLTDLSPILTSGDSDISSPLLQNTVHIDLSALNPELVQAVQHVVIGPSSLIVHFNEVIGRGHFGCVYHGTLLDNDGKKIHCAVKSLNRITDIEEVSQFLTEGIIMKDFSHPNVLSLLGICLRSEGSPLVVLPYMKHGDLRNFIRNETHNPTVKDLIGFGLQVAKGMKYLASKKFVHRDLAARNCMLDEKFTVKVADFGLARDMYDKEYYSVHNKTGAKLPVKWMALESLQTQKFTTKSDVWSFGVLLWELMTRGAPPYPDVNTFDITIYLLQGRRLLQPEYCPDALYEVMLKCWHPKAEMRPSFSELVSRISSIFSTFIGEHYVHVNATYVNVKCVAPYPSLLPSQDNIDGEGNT

MKN-45 [11] = assay: Antiproliferative activity against human MKN45 cells after 72 hrs; conditions: MKN-45, 72 h
[12] = target: T2, TPR/MET fusion protein (Mus musculus); assay: Inhibition of TPR/Met in mouse NIH3T3 cells assessed as inhibition of p44/42 phosphorylation at 0.08 to 10 uM after 2 hrs by Western blotting analysis; assay type: cell-based; summary of the method: as §2
[13] = target: T1, Hepatocyte growth factor receptor; assay: Inhibition of c-Met in human SNU5 cells assessed as inhibition of p44/42 phosphorylation at 0.16 to 20 uM after 2 hrs by Western blotting analysis; assay type: cell-based; conditions: SNU-5; summary of the method: as §2
[14] = target: T2, TPR/MET fusion protein (Mus musculus); assay: Inhibition of TPR/Met phosphorylation in mouse BAF3 cells after 2 hrs by Western blotting analysis; assay type: cell-based; summary of the method: as §2
[15] = target: T1, Hepatocyte growth factor receptor; assay: Inhibition of c-Met phosphorylation in human SNU5 cells after 2 hrs by Western blotting analysis; assay type: cell-based; conditions: SNU-5
Summary of the method: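 Cells grown under regular conditions to exponential phase, exposed to compound at indicated concentrations for 2 h at 37°C, lysed in 1× SDS sample buffer. Lysates resolved on 10% SDS-PAGE and transferred to nitrocellulose for immunoblotting.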

[16] = target: Vascular endothelial growth factor receptor 2 (Homo sapiens, UniProt P35968); assay: Inhibition of KDR (unknown origin) using poly (Glu, Tyr) 4:1 as substrate after 60 mins by ELISA
Summary of the method: (§4)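 ELISA on wells precoated with 20 µg/mL poly(Glu,Tyr)4:1. Purified kinase with 10 µmol/L ATP in 50 mM HEPES pH 7.4, 50 mM MgCl₂, 0.5 mM MnCl₂, 0.2 mM Na₃VO₄, 1 mM DTT; 1% DMSO vehicle. 60 min at 37°C. Phosphotyrosine detected with PY99 antibody, then HRP anti-mouse IgG and o-phenylenediamine/H₂O₂, A490. Inhibition = [1−(A490/A490 control)]×100%; IC50 from curves.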

Ephrin type-A receptor 2 = Ephrin type-A receptor 2 (Homo sapiens, UniProt P29317); assay: Inhibition of EPHA2 (unknown origin) using poly (Glu, Tyr) 4:1 as substrate after 60 mins by ELISA; summary of the method: as §4
[17] = target: Tyrosine-protein kinase ABL1 (Homo sapiens, UniProt P00519); assay: Inhibition of Abl (unknown origin) using poly (Glu, Tyr) 4:1 as substrate after 60 mins by ELISA; summary of the method: as §4
[18] = target: Platelet-derived growth factor receptor beta (Homo sapiens, UniProt P09619); assay: Inhibition of PDGFRbeta (unknown origin) using poly (Glu, Tyr) 4:1 as substrate after 60 mins by ELISA; summary of the method: as §4
[19] = target: Tyrosine-protein kinase receptor TYRO3 (Homo sapiens, UniProt Q06418); assay: Inhibition of TYRO3 (unknown origin) using poly (Glu, Tyr) 4:1 as substrate after 60 mins by ELISA; summary of the method: as §4
[20] = target: Tyrosine-protein kinase receptor UFO (Homo sapiens, UniProt P30530); assay: Inhibition of AXL (unknown origin) using poly (Glu, Tyr) 4:1 as substrate after 60 mins by ELISA; summary of the method: as §4
[21] = target: Fibroblast growth factor receptor 1 (Homo sapiens, UniProt P11362); assay: Inhibition of FGFR1 (unknown origin) using poly (Glu, Tyr) 4:1 as substrate after 60 mins by ELISA; summary of the method: as §4
[22] = target: Epidermal growth factor receptor (Homo sapiens, UniProt P00533); conditions: HCC827, at 0.5 µM

C[C@@H](Sc1cc(-c2cnn(C3CCNCC3)c2)cnc1N)c1c(Cl)ccc(F)c1Cl showed a Vd [1] of 20 L/kg, a bioavailability [2] of 12.8% and a half-life [3] of 5.7 h. The inhibition in vivo at 100 mg/kg (NIH3T3 [4]) was 45.5%, the inhibition [5] was “Active” and the inhibition [6] was “Active”. The inhibition [7] was “Active”, the Activity (MKN-45 [8]) was 60.1% and the IC50 (BaF3) was 0.58 µM. For the same compound, the IC50 (HCT-116) was 14.3 µM, the IC50 (NIH3T3 [9]) was 0.61 µM and the IC50 (SK-OV-3) was 12.7 µM. For the same compound, the IC50 (NCI-H661) was 16.2 µM, the inhibition [10] was “Active” and the IC50 (MKN-45 [11]) was 0.29 µM. For the same compound, the inhibition [12] was “Active”, the inhibition [13] was “Active” and the inhibition [14] was “Dose-dependent effect”. The inhibition [15] was “Dose-dependent effect”, the IC50 [16] was greater than 1 µM and the IC50 (Ephrin type-A receptor 2) was greater than 1 µM. The IC50 [17] was greater than 1 µM, the IC50 [18] was greater than 1 µM and the IC50 [19] was greater than 1 µM. The IC50 [20] was 0.446 µM, the IC50 [21] was greater than 1 µM and the inhibition [22] was “Active”.
